PMC7983942 (Clinical Pharmacology and Therapeutics, 2020)
Changes are numbered by the printed parent chain.

Experiments:
Assay type in all cases: in vitro ADME
[1] = biological target: T1, OATP1B1*1A (Homo sapiens, UniProt Q9Y6L6); experiment: Uptake into transporter-transfected vs wild-type HEK293 cells
T1 sequence (Q9Y6L6 1-691): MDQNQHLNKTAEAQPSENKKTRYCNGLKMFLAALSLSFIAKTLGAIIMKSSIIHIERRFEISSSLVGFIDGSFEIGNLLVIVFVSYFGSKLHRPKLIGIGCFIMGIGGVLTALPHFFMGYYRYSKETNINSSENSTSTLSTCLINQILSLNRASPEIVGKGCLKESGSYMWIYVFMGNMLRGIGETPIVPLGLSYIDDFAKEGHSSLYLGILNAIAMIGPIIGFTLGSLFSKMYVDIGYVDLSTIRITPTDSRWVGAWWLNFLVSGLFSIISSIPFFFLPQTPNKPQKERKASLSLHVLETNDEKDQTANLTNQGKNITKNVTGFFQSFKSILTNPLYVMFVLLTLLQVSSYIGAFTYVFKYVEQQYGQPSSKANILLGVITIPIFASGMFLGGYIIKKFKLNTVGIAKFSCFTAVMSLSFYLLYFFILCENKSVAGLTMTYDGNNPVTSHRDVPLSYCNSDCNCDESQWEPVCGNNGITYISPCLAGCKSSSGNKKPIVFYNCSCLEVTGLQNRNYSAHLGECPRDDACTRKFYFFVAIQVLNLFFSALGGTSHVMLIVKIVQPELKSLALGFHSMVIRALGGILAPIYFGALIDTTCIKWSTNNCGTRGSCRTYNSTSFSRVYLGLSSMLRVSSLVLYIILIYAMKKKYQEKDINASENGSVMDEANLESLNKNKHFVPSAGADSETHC
Outline: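 HEK293 cells stably transfected with OATP1B1*1A, OATP1B3 or OATP2B1, plus wild-type cells, were seeded on poly-D-lysine plates. Culture was 48 h at 37°C in DMEM with 10% FBS, pyruvate, nonessential amino acids and GlutaMAX. Test compound was 1 µM for 2 min; rosuvastatin probe was 1 µM over 2–4 min. Cells were washed four times in ice-cold buffer and lysed in methanol with internal standard. Readouts were uptake ratio versus wild-type and glucuronide/probe ratio of ratios; mean ± SD, n=3 in one experiment.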

[2] = biological target: T2, OATP1B1*5 (Homo sapiens, UniProt Q9Y6L6, V174A); experiment: Uptake into OATP1B1 variant-transfected vs wild-type HEK293 cells; conditions: for Uptake ratio (vs. wild‐type HEK293 cells): 2 minutes
T2 sequence (Q9Y6L6 1-691 V174A): T1 sequence (Q9Y6L6 1-691) with V174A
Outline: (§1)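 HEK293 cells stably expressing an OATP1B1 variant, alongside wild-type HEK293, were seeded at 0.5–1.2 × 10⁵ cells/well on poly-D-lysine plates. They grew 48 h at 37°C and 5% CO₂ in DMEM with 10% FBS, 1% pyruvate, nonessential amino acids and GlutaMAX. Substrate was 1 µM (0.5 µM where footnoted) for 2 min, then four ice-cold buffer washes and methanol lysis with internal standard. Uptake ratio (transfected/wild-type) is expressed as % of OATP1B1*14 in the same experiment; n=3 determinations.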

[3] = biological target: T3, OATP1B1*15 (Homo sapiens, UniProt Q9Y6L6, N130D/V174A); experiment: as above; conditions: for Uptake ratio (vs. wild‐type HEK293 cells): 2 minutes
T3 sequence (Q9Y6L6 1-691 N130D/V174A): T1 sequence (Q9Y6L6 1-691) with N130D, V174A
Outline: as §1

[4] = experiment 1, substrate concentration 0.5 µM

- Uptake ratio (vs. wild‐type HEK293 cells) ([1]; experiment 3, substrate 1 µM, 2 minutes): 51 ± 1.4
- Uptake ratio (vs. wild‐type HEK293 cells), probe ([1]; rosuvastatin 1 µM, two to four minutes): 51.3 ± 1.4
- Uptake ratio as percentage of OATP1B1*14 in the same experiment [2, 4]: 16%
- Uptake ratio (vs. wild‐type HEK293 cells) [2, 4]: 2.4 ± 0.4
- Uptake ratio as percentage of OATP1B1*14 in the same experiment ([2]; experiment 2, substrate 1 µM): 15%
- Uptake ratio (vs. wild‐type HEK293 cells) ([2]; experiment 2, substrate 1 µM): 5.9 ± 0.5
- Uptake ratio as percentage of OATP1B1*14 in the same experiment [3, 4]: 15%
- Uptake ratio (vs. wild‐type HEK293 cells) [3, 4]: 2.3 ± 0.2
- Uptake ratio as percentage of OATP1B1*14 in the same experiment ([3]; experiment 2, substrate 1 µM): 13%
- Uptake ratio (vs. wild‐type HEK293 cells) ([3]; experiment 2, substrate 1 µM): 5.0 ± 0.2
Structure (SMILES): CC(C)c1nc(N(C)S(C)(=O)=O)nc(-c2ccc(F)cc2)c1/C=C/[C@@H](O)C[C@@H](O)CC(=O)O [Rosuvastatin]
